Measurements: ChEMBL document CHEMBL1133117, “S-Acyl-2-thioethyl aryl phosphotriester derivatives as mononucleotide prodrugs” (J Med Chem, 2000)

Columns and labels:
[1] = Partition coefficient (logP); type: physicochemical; settings: octanol/water
Outline: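 Apparent partition coefficient (log Papp) measured as distribution between 1-octanol and potassium phosphate buffer (0.02 M, pH 7.2) by an adapted shake-flask method.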

CCRF-CEM [2] = test: Tested for cytotoxic concentration in CEM/TK- cell culture,(Human); type: functional
Outline: (§1)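 Viability of uninfected CEM-SS, MT-4 or CEM/TK− cells measured. CC50 is the concentration that reduces viability by 50%. Values are averages of at least three separate experiments, with variation below ±10%.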

CCRF-CEM [3] = test: Tested for anti-HIV -1 Activity in CEM/TK- cell culture,(Human); type: functional, cell-based
Outline: (§2)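 HIV-1 replication assayed in human T4 lymphoblastoid CEM-SS or MT-4 cells, or thymidine kinase-deficient CEM (CEM/TK−) cells. EC50 is the concentration that inhibits HIV-1 replication by 50%. Values are averages of at least three separate experiments, with variation below ±10%.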

CCRF-CEM [4] = test: Tested for cytotoxic concentration in CEM-SS cell culture,(Human); type: functional; outline: as §1
CCRF-CEM [5] = test: Tested for anti-HIV -1 Activity in CEM-SS cell culture,(Human); type: functional, cell-based; outline: as §2
MT4 [6] = test: Tested for cytotoxic concentration in MT-4 cell culture,(Human); type: functional; outline: as §1
MT4 [7] = test: Tested for anti-HIV -1 Activity in MT-4 cell culture,(Human); type: functional, cell-based; outline: as §2
CCRF-CEM [8] = test: Tested for cytotoxic concentration in CEM/TK- cell culture; type: functional; settings: Homo sapiens; outline: as §1
CCRF-CEM [9] = test: Tested for anti-HIV -1 Activity in CEM/TK- cell culture; type: functional, cell-based; settings: Homo sapiens; outline: as §2
CCRF-CEM [10] = test: Tested for cytotoxic concentration in CEM-SS cell culture; type: functional; settings: Homo sapiens; outline: as §1
CCRF-CEM [11] = test: Tested for anti-HIV -1 Activity in CEM-SS cell culture; type: functional, cell-based; settings: Homo sapiens; outline: as §2
MT4 [12] = test: Tested for cytotoxic concentration in MT-4 cell culture; type: functional; settings: Homo sapiens; outline: as §1
MT4 [13] = test: Tested for anti-HIV -1 Activity in MT-4 cell culture; type: functional, cell-based; settings: Homo sapiens; outline: as §2
CCRF-CEM [14] = test: Tested for cytotoxic activity in CEM/TK- cell culture; type: functional; settings: Homo sapiens; outline: as §1
CCRF-CEM [15] = test: Tested for anti-HIV -1 activity in CEM/TK- cell culture; type: functional, cell-based; settings: Homo sapiens; outline: as §2
CCRF-CEM [16] = test: Tested for cytotoxic activity in CEM-SS cell culture; type: functional; settings: Homo sapiens; outline: as §1
CCRF-CEM [17] = test: Tested for anti-HIV -1 activity in CEM-SS cell culture; type: functional, cell-based; settings: Homo sapiens; outline: as §2
MT4 [18] = test: Tested for cytotoxic activity in MT-4 cell culture; type: functional; settings: Homo sapiens; outline: as §1
MT4 [19] = test: Tested for anti-HIV -1 activity in MT-4 cell culture; type: functional, cell-based; settings: Homo sapiens; outline: as §2

SMILES | logP ([1]; read-out: logP) | CC50 (CCRF-CEM [8]) [nM] | EC50 (CCRF-CEM [9]) [nM] | CC50 (CCRF-CEM [10]) [nM] | EC50 (CCRF-CEM [11]) [nM] | CC50 (MT4 [12]) [nM] | EC50 (MT4 [13]) [nM] | also measured
Cc1cn(C2CC(N=[N+]=[N-])C(COP(=O)(OCCSC(=O)C(C)(C)C)Oc3ccc(C[C@H](N)C(=O)O)cc3)O2)c(=O)[nH]c1=O (some centres undefined) | 0.24 |  |  |  |  |  |  | CC50 (CCRF-CEM [2]): > 100000 nM; EC50 (CCRF-CEM [3]): 29000 nM; CC50 (CCRF-CEM [4]): > 100000 nM; EC50 (CCRF-CEM [5]): 6 nM; CC50 (MT4 [6]): > 10000 nM; EC50 (MT4 [7]): 75 nM
COC(=O)[C@H](Cc1ccc(OP(=O)(OCCSC(=O)C(C)(C)C)OCC2OC(n3cc(C)c(=O)[nH]c3=O)CC2N=[N+]=[N-])cc1)NC(=O)OC(C)(C)C (some centres undefined) | 3.48 | > 10000 | 2300 | > 10000 | 1 | > 10000 | 33 | 
Cc1cn(C2CC(N=[N+]=[N-])C(COP(=O)(OCCSC(=O)C(C)(C)C)OCCSC(=O)C(C)(C)C)O2)c(=O)[nH]c1=O (centres undefined) | 3.73 | > 10000 | 450 | > 10000 | 15 | > 10000 |  | 
Cc1cn(C2CC(N=[N+]=[N-])C(COP(=O)(OCCSC(=O)C(C)(C)C)Oc3ccc(C[C@H](NC(=O)OC(C)(C)C)C(=O)OC(C)(C)C)cc3)O2)c(=O)[nH]c1=O (some centres undefined) | 4.29 | > 1000 | 900 | > 1000 | 34 | > 1000 | 250 | 
COC(=O)[C@@H](N)Cc1ccc(OP(=O)(OCCSC(=O)C(C)(C)C)OCC2OC(n3cc(C)c(=O)[nH]c3=O)CC2N=[N+]=[N-])cc1 (some centres undefined) |  |  |  |  |  |  |  | logP [1]: 2.25; CC50 (CCRF-CEM [14]): > 100000 nM; EC50 (CCRF-CEM [15]): 1800 nM; CC50 (CCRF-CEM [16]): > 100000 nM; EC50 (CCRF-CEM [17]): 2 nM; CC50 (MT4 [18]): > 10000 nM; EC50 (MT4 [19]): 37 nM
Cc1cn([C@H]2C[C@H](N=[N+]=[N-])[C@@H](CO)O2)c(=O)[nH]c1=O [ZIDOVUDINE] | 0.06 | > 100000 | > 100000 | > 1000 | 3 | > 1000 | 15 | 
Cc1cn(C2CC(N=[N+]=[N-])C(COP(=O)(OCCSC(=O)C(C)(C)C)Oc3ccc(C[C@H](N)C(=O)OC(C)(C)C)cc3)O2)c(=O)[nH]c1=O (some centres undefined) | 2.9 | > 10000 | 2700 | > 10000 | 4 | > 10000 | 42 | 
Cc1cn([C@H]2C[C@H](N=[N+]=[N-])[C@@H](COP(=O)(OCCSC(=O)C(C)(C)C)Oc3ccccc3)O2)c(=O)[nH]c1=O (some centres undefined) |  |  |  |  |  |  |  | logP [1]: 3.46; CC50 (CCRF-CEM [2]): > 10000 nM; EC50 (CCRF-CEM [3]): 3500 nM; EC50 (CCRF-CEM [5]): 2 nM; CC50 (MT4 [6]): > 10000 nM; EC50 (MT4 [7]): 70 nM
